Measurements from ChEMBL document CHEMBL3352332, “Synthesis and SAR study of novel anticancer and antimicrobial naphthoquinone amide derivatives” (Bioorg Med Chem Lett, 2014).
pIC50: −log10 of the molar value. In brackets after ≈: the same amount, converted by molar mass. Activity calls are given as the source filed them. The calls are words filed in the database; no cut-off is given here.

Experiments:
Candida albicans [1] = assay: Antifungal activity against fluconazole-resistant Candida albicans by NCCLS method; type: functional
Candida albicans [2] = assay: Antifungal activity against fluconazole-resistant Candida albicans at 100 ug/well after 24 hrs by well diffusion assay; type: functional; settings: for zone of inhibition at 100 µg/disc: read-out: DIZ
Method in brief: (§1)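 Agar well diffusion on Mueller Hinton agar: 17 h cultures swabbed over the surface, wells cut with a cork borer after 10 min. Each well loaded with 10 µl of a 10 mg/mL DMSO stock (100 µg/well), with a DMSO control well. Plates incubated at 37 °C for 24 h. Zone of inhibition diameter measured in mm.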

Pseudomonas aeruginosa = assay: Antibacterial activity against Pseudomonas aeruginosa MTCC 201 at 100 ug/well after 24 hrs by well diffusion assay; type: functional
Method in brief: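 17 h bacterial cultures swabbed onto Mueller Hinton agar; after 10 min wells were cut with a cork borer and loaded with compound from a 10 mg/mL stock, with a DMSO control. Plates were held at 37 °C for 24 h, and susceptibility was read as the diameter of the zone of inhibition in mm.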

Staphylococcus aureus [3] = assay: Antibacterial activity against methicillin-resistant Staphylococcus aureus at 100 ug/well after 24 hrs by well diffusion assay; type: functional; settings: for zone of inhibition at 100 µg/disc: read-out: DIZ; method in brief: as §1
SAS = assay: Cytotoxicity against human SAS cells assessed as reduction in cell viability after 48 hrs by MTT assay; type: functional, cell-based
Staphylococcus aureus [4] = assay: Antibacterial activity against methicillin-resistant Staphylococcus aureus by NCCLS method; type: functional
HeLa = assay: Cytotoxicity against human HeLa cells assessed as reduction in cell viability after 48 hrs by MTT assay; type: functional, cell-based

SMILES	MIC (Candida albicans [1])	zone of inhibition at 100 µg/disc (Candida albicans [2])	diameter of the inhibition zone (DIZ) (Pseudomonas aeruginosa)	zone of inhibition at 100 µg/disc (Staphylococcus aureus [3])	pIC50 (SAS)	MIC (Staphylococcus aureus [4])	pIC50 (HeLa)	diameter of the inhibition zone (DIZ) (Candida albicans [2])	diameter of the inhibition zone (DIZ) (Staphylococcus aureus [3])	zone of inhibition at 100 µg/disc (Pseudomonas aeruginosa; MTCC 201, 24 h, read-out: DIZ)
COC(=O)[C@H](Cc1ccccc1)NC(=O)CSC1=C(C)C(=O)c2cccc(OC)c2C1=O	125 µg/mL (≈ 276 µM)	13 mm	inactive	15 mm	4.25	125 µg/mL (≈ 276 µM)	< 4.00			
CC[C@H](C)[C@H](NC(=O)CSC1=C(OC)C(=O)c2ccccc2C1=O)C(=O)OC	7.8 µg/mL (≈ 19.2 µM)	12 mm	inactive	15 mm	4.22	7.8 µg/mL (≈ 19.2 µM)	4.09			
COC(=O)[C@H](CC(C)C)NC(=O)CSC1=C(OC)C(=O)c2ccccc2C1=O	62.5 µg/mL (≈ 154 µM)	19 mm	inactive	21 mm	4.59	7.8 µg/mL (≈ 19.2 µM)	4.20			
COC(=O)CNC(=O)CSC1=C(OC)C(=O)c2ccccc2C1=O	15.6 µg/mL (≈ 44.7 µM)	16 mm	inactive	17 mm	4.92	15.6 µg/mL (≈ 44.7 µM)	4.11			
COC(=O)[C@H](C)NC(=O)CSC1=C(OC)C(=O)c2ccccc2C1=O	62.5 µg/mL (≈ 172 µM)	26 mm	inactive	19 mm	4.85	62.5 µg/mL (≈ 172 µM)	4.41			
COC(=O)CNC(=O)CSC1=C(C)C(=O)c2cccc(OC)c2C1=O	125 µg/mL (≈ 344 µM)	21 mm	inactive	20 mm		125 µg/mL (≈ 344 µM)				
COC(=O)[C@H](C)NC(=O)CSC1=CC(=O)c2cccc(OC)c2C1=O			inactive	15 mm		7.8 µg/mL (≈ 21.5 µM)		inactive		
CC[C@H](C)[C@H](NC(=O)CSC1=CC(=O)c2cccc(OC)c2C1=O)C(=O)OC	15.6 µg/mL (≈ 38.5 µM)	15 mm	inactive	19 mm	4.20	15.6 µg/mL (≈ 38.5 µM)	4.02			
COC(=O)[C@H](Cc1ccccc1)NC(=O)CSC1=C(C)C(=O)c2ccccc2C1=O	15.6 µg/mL (≈ 36.8 µM)	16 mm	inactive	13 mm		15.6 µg/mL (≈ 36.8 µM)				
COC(=O)[C@H](Cc1ccccc1)NC(=O)CSC1=C(OC)C(=O)c2ccccc2C1=O			inactive	14 mm		62.5 µg/mL (≈ 142 µM)		inactive		
COC(=O)CCCNC(=O)CSC1=C(C)C(=O)c2ccccc2C1=O	15.6 µg/mL (≈ 43.2 µM)	12 mm	inactive	13 mm		15.6 µg/mL (≈ 43.2 µM)				
COC(=O)CNC(=O)CSC1=CC(=O)c2cccc(OC)c2C1=O	7.9 µg/mL (≈ 22.6 µM)	19 mm	inactive	19 mm	< 4.00	3.9 µg/mL (≈ 11.2 µM)	< 4.00			
COC(=O)[C@@H](NC(=O)CSC1=C(C)C(=O)c2cccc(OC)c2C1=O)C(C)C	7.8 µg/mL (≈ 19.2 µM)	13 mm	inactive	12 mm		15.6 µg/mL (≈ 38.5 µM)				
COC(=O)[C@H](CC(C)C)NC(=O)CSC1=C(C)C(=O)c2cccc(OC)c2C1=O	7.8 µg/mL (≈ 18.6 µM)	25 mm	inactive	21 mm	4.11	7.8 µg/mL (≈ 18.6 µM)	< 4.00			
COC(=O)[C@@H](NC(=O)CSC1=C(C)C(=O)c2ccccc2C1=O)C(C)C	15.6 µg/mL (≈ 41.6 µM)	19 mm	inactive	19 mm	4.80	15.6 µg/mL (≈ 41.6 µM)	4.70			
COC(=O)[C@H](CC(C)C)NC(=O)CSC1=CC(=O)c2cccc(OC)c2C1=O	7.8 µg/mL (≈ 19.2 µM)	12 mm	inactive	11 mm		7.8 µg/mL (≈ 19.2 µM)				
CC[C@H](C)[C@H](NC(=O)CSC1=C(C)C(=O)c2ccccc2C1=O)C(=O)OC	15.6 µg/mL (≈ 40.1 µM)	19 mm	inactive	16 mm		15.6 µg/mL (≈ 40.1 µM)				

SMILES	MIC (Candida albicans [1])	zone of inhibition at 100 µg/disc (Candida albicans [2])	diameter of the inhibition zone (DIZ) (Pseudomonas aeruginosa)	zone of inhibition at 100 µg/disc (Staphylococcus aureus [3])	pIC50 (SAS)	MIC (Staphylococcus aureus [4])	pIC50 (HeLa)	diameter of the inhibition zone (DIZ) (Candida albicans [2])	diameter of the inhibition zone (DIZ) (Staphylococcus aureus [3])	zone of inhibition at 100 µg/disc (Pseudomonas aeruginosa; MTCC 201, 24 h, read-out: DIZ)
COC(=O)[C@H](C)NC(=O)CSC1=C(C)C(=O)c2ccccc2C1=O	15.6 µg/mL (≈ 44.9 µM)	26 mm	inactive	23 mm		15.6 µg/mL (≈ 44.9 µM)				
COC(=O)[C@H](Cc1ccccc1)NC(=O)CSC1=CC(=O)c2cccc(OC)c2C1=O	7.8 µg/mL (≈ 17.7 µM)	17 mm	inactive	15 mm	4.40	7.8 µg/mL (≈ 17.7 µM)	4.24			
COC(=O)CCCNC(=O)CSC1=C(OC)C(=O)c2ccccc2C1=O	15.6 µg/mL (≈ 41.3 µM)	26 mm	inactive	26 mm	4.61	15.6 µg/mL (≈ 41.3 µM)	4.62			
CC1=CC(=O)c2ccccc2C1=O [MENADIONE]	15.6 µg/mL (≈ 90.6 µM)	11 mm	inactive	11 mm	4.85	15.6 µg/mL (≈ 90.6 µM)	4.74			
O=C1C=CC(=O)c2c(O)cccc21			inactive					inactive	inactive	
COC(=O)[C@H](CC(C)C)NC(=O)CSC1=C(C)C(=O)c2ccccc2C1=O	15.6 µg/mL (≈ 40.1 µM)	20 mm	inactive	18 mm		15.6 µg/mL (≈ 40.1 µM)				
COC(=O)CCCNC(=O)CSC1=CC(=O)c2cccc(OC)c2C1=O			inactive	12 mm				inactive		
COC(=O)[C@H](C)NC(=O)CSC1=C(C)C(=O)c2cccc(OC)c2C1=O	125 µg/mL (≈ 331 µM)	18 mm	inactive	18 mm		125 µg/mL (≈ 331 µM)				
COC(=O)CCCNC(=O)CSC1=C(C)C(=O)c2cccc(OC)c2C1=O	15.6 µg/mL (≈ 39.9 µM)	21 mm	inactive	20 mm		15.6 µg/mL (≈ 39.9 µM)				
COC(=O)CNC(=O)CSC1=C(C)C(=O)c2ccccc2C1=O	15.6 µg/mL (≈ 46.8 µM)	22 mm	inactive	23 mm		15.6 µg/mL (≈ 46.8 µM)				
COC(=O)[C@@H](NC(=O)CSC1=CC(=O)c2cccc(OC)c2C1=O)C(C)C	15.6 µg/mL (≈ 39.9 µM)	12 mm	inactive	15 mm	4.35	15.6 µg/mL (≈ 39.9 µM)	< 4.00			
OC(Cn1cncn1)(Cn1cncn1)c1ccc(F)cc1F			inactive					inactive	inactive	
CN[C@@H]1[C@H](O[C@H]2[C@H](O[C@H]3[C@H](O)[C@@H](O)[C@H](N=C(N)N)[C@@H](O)[C@@H]3N=C(N)N)O[C@@H](C)[C@]2(O)C=O)O[C@@H](CO)[C@H](O)[C@H]1O [STREPTOMYCIN]				24 mm		3.9 µg/mL (≈ 6.71 µM)		inactive		13 mm
CC1=CC(=O)c2c(O)cccc2C1=O [PLUMBAGIN]	125 µg/mL (≈ 664 µM)	12 mm	inactive	12 mm	5.52	125 µg/mL (≈ 664 µM)	4.59			
O=C1C=C(O)C(=O)c2ccccc21 [LAWSONE]	250 µg/mL (≈ 1440 µM)	14 mm	inactive	12 mm	< 4.00	125 µg/mL (≈ 718 µM)	< 4.00			
COC(=O)[C@@H](NC(=O)CSC1=C(OC)C(=O)c2ccccc2C1=O)C(C)C	15.6 µg/mL (≈ 39.9 µM)	20 mm	inactive	18 mm	4.25	15.6 µg/mL (≈ 39.9 µM)	4.03			
CC[C@H](C)[C@H](NC(=O)CSC1=C(C)C(=O)c2cccc(OC)c2C1=O)C(=O)OC			inactive					inactive	inactive	
